{
  "source": "ChEMBL document CHEMBL3992510",
  "about": "“Urea Derivatives of 2-Aryl-benzothiazol-5-amines: A New Class of Potential Drugs for Human African Trypanosomiasis” (J Med Chem, 2017)",
  "key": {"[1]": {"system": "Trypanosoma brucei brucei", "assay": "Anti-parasitic activity against Trypanosoma brucei brucei TREU667 infected in mouse assessed as reduction in parasitemia at 50 mg/kg, bid administered via oral gavage on day 21 to 30 post infection measured on day 180 by microscopic method", "type": "functional, organism-based", "summary_of_the_method": "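Groups of five mice are infected on day 0 with 1 × 10^4 parasites to give a chronic infection. From day 21, mice receive 50 mg/kg orally b.i.d. for 10 days (20 doses) in 200 μL of 60% Phosal 53 MCT/30% PEG400/10% EtOH; a vehicle-only group runs alongside. Tail blood slides are examined microscopically until 180 days postinfection. Three mice are sampled before dose 15 and at 1 and 6 h after.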"}, "[2]": {"assay": "Drug level in Swiss-Webster mouse plasma infected with Trypanosoma brucei brucei TREU667 at 50 mg/kg, po bid administered via gavage for 10 days starting from 21 days post infection measured at 1 hr post last dose", "type": "ADME, organism-based"}, "[3]": {"assay": "Drug level in mouse brain at 50 mg/kg, po administered as single dose via gavage measured at 8 hrs post dose by liquid chromatography/tandem mass spectrometric analysis", "type": "ADME, organism-based", "conditions": "read-out: Drug uptake", "summary_of_the_method": "(§1)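 Single 50 mg/kg oral dose in DMSO (5%), Tween 80 (7%), EtOH (3%) in 0.9% saline; groups of three mice killed at 1, 4, 8 and 24 h. Plasma separated by brief centrifugation; brain homogenised in acetonitrile; both assayed by LC-MS/MS, brain values corrected for 3% v/w blood content. Mean ± SEM of 3 mice; plasma LLQ 0.010 μM.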"}, "[4]": {"assay": "AUC (0 to infinity) in mouse at 50 mg/kg, po administered as single dose via gavage as 0.5% methylcellulose cP400/0.5% Tween 80 formulation by liquid chromatography/tandem mass spectrometric analysis", "type": "ADME, organism-based", "set-up": "dose 50 mg/kg, route oral, time infinity", "conditions": "in vivo", "summary_of_the_method": "(§2)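 Single oral gavage dose of 50 mg/kg to groups of three mice, vehicle as in the line. Tail blood of 40 μL is taken into heparinized capillaries at time points out to as much as 32 h. It is spotted on dried-blood cards and quantified by LC-MS/MS. Values are means ± SEM of three mice.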"}, "[5]": {"assay": "Drug level in mouse brain at 50 mg/kg, po administered as single dose via gavage measured at 24 hrs post dose by liquid chromatography/tandem mass spectrometric analysis", "type": "ADME, organism-based", "conditions": "read-out: Drug uptake", "summary_of_the_method": "as §1"}, "[6]": {"assay": "AUC (0 to infinity) in mouse at 50 mg/kg, po administered as single dose via gavage as 7% Tween 80/3% EtOH/5% DMSO formulation by liquid chromatography/tandem mass spectrometric analysis", "type": "ADME, organism-based", "set-up": "dose 50 mg/kg, route oral, time infinity", "conditions": "in vivo", "summary_of_the_method": "as §2"}, "[7]": {"assay": "Drug level in mouse plasma at 50 mg/kg, po administered as single dose via gavage measured at 4 hrs post dose by liquid chromatography/tandem mass spectrometric analysis", "type": "ADME, organism-based", "summary_of_the_method": "as §1"}, "[8]": {"system": "Trypanosoma brucei rhodesiense", "assay": "Antiparasitic activity against Trypanosoma brucei rhodesiense STIB900 infected in Swiss-Webster mouse assessed as reduction in parasitemia at 50 mg/kg, po bid administered via gavage from day 2 to 5 post infection measured on day 60 by microscopic method", "type": "functional, organism-based", "summary_of_the_method": "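Female Swiss-Webster (ND4 outbred) mice, 6–8 weeks old, five per group, are infected on day 0 with 1 × 10^4 parasites. Dosing is 50 mg/kg by oral gavage every 12 h on days 2–5 (eight doses) in 200 μL of 5% DMSO/7% Tween 80/3% EtOH in 0.9% saline. Tail blood is examined microscopically for 60 days, and mice become parasitemic are euthanized. Three mice are sampled before dose 7 and at 1 and 6 h after for plasma levels.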"}, "[9]": {"assay": "Drug level in mouse plasma at 50 mg/kg, po administered as single dose via gavage measured at 24 hrs post dose by liquid chromatography/tandem mass spectrometric analysis", "type": "ADME, organism-based", "summary_of_the_method": "as §1"}},
  "note": "Calls of active or inactive are those of the source. The calls are words filed in the database; no cut-off is given here.",
  "data": [
    {"smiles": "O=C(Nc1ccc2sc(-c3ccc(F)c(F)c3)nc2c1)N1CC[C@H](F)C1", "values": [
      {"measurement": "Activity", "setting": "[1]", "result": "Active"},
      {"measurement": "concentration at 1 h", "setting": "[2]", "result": 23.1, "unit": "µM"},
      {"measurement": "concentration at 8 h", "setting": "[3]", "result": 48.1, "unit": "µM"},
      {"measurement": "AUC(0-inf)", "setting": "[4]", "result": 106, "unit": "µM·h"},
      {"measurement": "concentration at 24 h", "setting": "[5]", "result": 0.28, "unit": "µM"},
      {"measurement": "AUC(0-inf)", "setting": "[6]", "result": "220 to 221", "unit": "µM·h"},
      {"measurement": "concentration at 4 h", "setting": "[7]", "result": 10.2, "unit": "µM"},
      {"measurement": "Activity", "setting": "[8]", "result": "Active"},
      {"measurement": "concentration at 24 h", "setting": "[9]", "result": 0.01, "unit": "µM"}
    ]}
  ]
}
